# Laboratory results reported in ChEMBL document CHEMBL4004822, “Thienopyrimidinone Based Sirtuin-2 (SIRT2)-Selective Inhibitors Bind in the Ligand Induced Selectivity Pocket” (J Med Chem, 2017).
# pIC50: −log10 of the molar value.
# Biological target: T1, NAD-dependent protein deacetylase sirtuin-2 (Homo sapiens, UniProt Q8IXJ6)
# T1 sequence (Q8IXJ6 whole entry): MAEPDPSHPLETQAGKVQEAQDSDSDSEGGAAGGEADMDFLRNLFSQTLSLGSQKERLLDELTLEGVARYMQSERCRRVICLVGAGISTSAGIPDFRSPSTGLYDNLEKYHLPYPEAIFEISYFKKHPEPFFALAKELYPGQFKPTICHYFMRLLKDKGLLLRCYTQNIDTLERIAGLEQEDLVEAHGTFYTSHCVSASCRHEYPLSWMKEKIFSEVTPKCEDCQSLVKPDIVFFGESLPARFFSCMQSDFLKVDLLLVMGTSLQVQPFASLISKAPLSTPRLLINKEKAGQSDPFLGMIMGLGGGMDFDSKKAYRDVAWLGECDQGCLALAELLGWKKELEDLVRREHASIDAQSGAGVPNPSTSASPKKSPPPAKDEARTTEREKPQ
# Experiment: (§1) Inhibition of recombinant human C-terminal His-tagged SIRT2 (50 to 389 end residues) expressed in Escherichia coli using p53 derived (379 to 382 residues) fluorogenic peptide substrate RHKK(Ac)-AMC preincubated for 10 mins followed by substrate addition in presence of NAD+ by fluorescence assay
# Method in brief: (§2)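 Two-step fluorogenic assay with p53 379–382 RHKK(Ac)-AMC. Compound (from 10 mM DMSO stock) preincubated ~10 min with human SIRT before substrate addition. Developer then releases fluorophore, read at ex 360/em 460 nm.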
row,pIC50,Structure (SMILES)
1,4.79,COc1ccccc1Cn1cnc2sc3c(c2c1=O)CCC(NC1CCc2ccccc21)C3 (stereo unspecified)
2,5.24,O=c1c2c3c(sc2ncn1Cc1cccc2ccccc12)CC(NCCc1ccncc1)CC3 (stereo unspecified)
3,5.95,COc1ccc2ccccc2c1Cn1cnc2sc3c(c2c1=O)CCC(NC1CCOCC1)C3 (stereo unspecified)
4,5.38,O=c1c2c3c(sc2ncn1Cc1cccc2cccnc12)CC(NCc1ccco1)CC3 (stereo unspecified)
5,5.42,O=c1c2c3c(sc2ncn1Cc1cccc(-c2ccccc2)c1)CC(NCCN1CCCC1)CC3 (stereo unspecified)
6,5.55,O=c1c2c3c(sc2ncn1Cc1cccc2cccnc12)CC(NCc1cccc(Cl)c1)CC3 (stereo unspecified)
7,5.58,COc1ccc(CNC2CCc3c(sc4ncn(Cc5cccc6cccnc56)c(=O)c34)C2)cn1 (stereo unspecified)
8,4.68,COc1ccc2ccccc2c1Cn1cnc2sc3c(c2c1=O)CCC(NCc1ccccc1)C3 (stereo unspecified)
9,5.72,COc1cccc(CNC2CCc3c(sc4ncn(Cc5c(OC)ccc6ccccc56)c(=O)c34)C2)c1 (stereo unspecified)

# Biological target: T2, NAD-dependent protein deacetylase sirtuin-2 (Homo sapiens) (UniProt Q8IXJ6)
# T2 sequence (whole entry): T1 sequence (Q8IXJ6 whole entry)
# Experiment: as §1, with “coli at 10 uM” for “coli”, “assay relative to control” for “assay”
# Method in brief: as §2
row,inhibition [%],Structure (SMILES)
1,70,COc1ccccc1Cn1cnc2sc3c(c2c1=O)CCC(NC1CCc2ccccc21)C3 (stereo unspecified)
2,75,O=c1c2c3c(sc2ncn1Cc1cccc2ccccc12)CC(NCCc1ccncc1)CC3 (stereo unspecified)
3,96,COc1ccc2ccccc2c1Cn1cnc2sc3c(c2c1=O)CCC(NC1CCOCC1)C3 (stereo unspecified)
4,80,O=c1c2c3c(sc2ncn1Cc1cccc2cccnc12)CC(NCc1ccco1)CC3 (stereo unspecified)
5,77,O=c1c2c3c(sc2ncn1Cc1cccc(-c2ccccc2)c1)CC(NCCN1CCCC1)CC3 (stereo unspecified)
6,88,O=c1c2c3c(sc2ncn1Cc1cccc2cccnc12)CC(NCc1cccc(Cl)c1)CC3 (stereo unspecified)
7,90,COc1ccc(CNC2CCc3c(sc4ncn(Cc5cccc6cccnc56)c(=O)c34)C2)cn1 (stereo unspecified)
8,59,COc1ccc2ccccc2c1Cn1cnc2sc3c(c2c1=O)CCC(NC1CCc2ccccc21)C3 (stereo unspecified)
9,25,COc1cccc(NC2CCc3c(sc4ncn(Cc5ccc(OC)c6ccccc56)c(=O)c34)C2)c1 (stereo unspecified)
10,70,COCCNC1CCc2c(sc3ncn(Cc4cccc(-c5ccccc5)c4)c(=O)c23)C1 (stereo unspecified)
11,34,COc1ccc2ccccc2c1Cn1cnc2sc3c(c2c1=O)CCC(NC1CCCc2ccccc21)C3 (stereo unspecified)
12,49,O=c1c2c3c(sc2ncn1Cc1cccc2cccnc12)CC(NCc1ccccc1F)CC3 (stereo unspecified)
13,66,O=c1c2c3c(sc2ncn1Cc1cccc(-c2ccccc2)c1)CC(NCc1cccs1)CC3 (stereo unspecified)
14,59,COc1cccc(CNC2CCc3c(sc4ncn(Cc5cccc6ccccc56)c(=O)c34)C2)c1 (stereo unspecified)
15,56,O=c1c2c3c(sc2ncn1Cc1cccc(-c2ccccc2)c1)CC(NCc1ccc(Cl)cc1)CC3 (stereo unspecified)
16,56,O=c1c2c3c(sc2ncn1Cc1ccc2ccccc2c1)CC(NCc1cccc(F)c1)CC3 (stereo unspecified)
17,62,Cc1cccc(NC2CCc3c(sc4ncn(Cc5cccc6cccnc56)c(=O)c34)C2)c1 (stereo unspecified)
18,67,O=c1c2c3c(sc2ncn1Cc1ccccc1)CC(NCc1ccccc1Cl)CC3 (stereo unspecified)
19,54,O=c1c2c3c(sc2ncn1Cc1cccc2ccccc12)CC(NCc1cccs1)CC3 (stereo unspecified)
20,28,CC(=O)NCCNC1CCc2c(sc3ncn(Cc4cccc5ccccc45)c(=O)c23)C1 (stereo unspecified)
21,45,O=c1c2c3c(sc2ncn1Cc1cccc(-c2ccccc2)c1)CC(NC1CCc2ccccc21)CC3 (stereo unspecified)

row,inhibition [%],Structure (SMILES)
1,65,O=c1c2c3c(sc2ncn1Cc1cccc2ccccc12)CC(NCc1cccc(F)c1)CC3 (stereo unspecified)
2,62,O=c1c2c3c(sc2ncn1Cc1ccc2ccccc2c1)CC(NCc1cccs1)CC3 (stereo unspecified)
3,35,COc1ccc(Cn2cnc3sc4c(c3c2=O)CCC(Nc2ccc(C)cc2)C4)c2ccccc12 (stereo unspecified)
4,51,COc1ccc2ccccc2c1Cn1cnc2sc(CCNCc3ccc(C#N)cc3)c(C)c2c1=O
5,51,O=c1c2c3c(sc2ncn1Cc1cccc2ccccc12)CC(NC1CCCc2ccccc21)CC3 (stereo unspecified)
6,64,COc1cccc(Cn2cnc3sc4c(c3c2=O)CCC(NCc2ccccc2OC)C4)c1 (stereo unspecified)
7,22,COc1ccccc1NC1CCc2c(sc3ncn(Cc4cccc5ccccc45)c(=O)c23)C1 (stereo unspecified)
8,33,COc1cccc(Cn2cnc3sc4c(c3c2=O)CCC(NCc2ccco2)C4)c1 (stereo unspecified)
9,71,COc1ccc(Cn2cnc3sc4c(c3c2=O)CCC(NCc2cccs2)C4)c2ccccc12 (stereo unspecified)
10,64,O=c1c2c3c(sc2ncn1Cc1cccc2ccccc12)CC(NCc1ccc(Cl)cc1)CC3 (stereo unspecified)
11,14,COc1cccc(Cn2cnc3sc4c(c3c2=O)CCC(NCc2c(C)nn(C)c2C)C4)c1 (stereo unspecified)
12,28,Cc1cccc(NC2CCc3c(sc4ncn(Cc5cccc(-c6ccccc6)c5)c(=O)c34)C2)c1 (stereo unspecified)
13,67,COc1cccc(NC2CCc3c(sc4ncn(Cc5cccc6cccnc56)c(=O)c34)C2)c1 (stereo unspecified)
14,50,Cc1ccc(NC2CCc3c(sc4ncn(Cc5cccc6ccccc56)c(=O)c34)C2)cc1 (stereo unspecified)
15,27,Cc1ccc(NC2CCc3c(sc4ncn(Cc5cccc(-c6ccccc6)c5)c(=O)c34)C2)cc1 (stereo unspecified)
16,37,O=c1c2c3c(sc2ncn1Cc1ccc2ccccc2c1)CC(NC1CCCc2ccccc21)CC3 (stereo unspecified)
17,32,Cc1nn(C)c(C)c1CNC1CCc2c(sc3ncn(Cc4ccccc4)c(=O)c23)C1 (stereo unspecified)
18,75,O=c1c2c3c(sc2ncn1Cc1cccc2cccnc12)CC(NCc1cncnc1)CC3 (stereo unspecified)
19,41,COc1ccc(NC2CCc3c(sc4ncn(Cc5ccc(OC)c6ccccc56)c(=O)c34)C2)cc1 (stereo unspecified)
20,62,COc1cccc(Cn2cnc3sc4c(c3c2=O)CCC(NCC2CCCCC2)C4)c1 (stereo unspecified)
21,53,O=c1c2c3c(sc2ncn1Cc1cccc2cccnc12)CC(NCCN1CCOCC1)CC3 (stereo unspecified)

row,inhibition [%],Structure (SMILES)
1,58,COc1cccc(CNC2CCc3c(sc4ncn(Cc5cccc(OC)c5)c(=O)c34)C2)c1 (stereo unspecified)
2,45,COCCNC1CCc2c(sc3ncn(Cc4ccc5ccccc5c4)c(=O)c23)C1 (stereo unspecified)
3,75,COc1ccc2ccccc2c1Cn1cnc2sc3c(c2c1=O)CCC(NCc1ccc(C#N)cc1)C3 (stereo unspecified)
4,65,COc1ccccc1CCNC1CCc2c(sc3ncn(Cc4c(OC)ccc5ccccc45)c(=O)c23)C1 (stereo unspecified)
5,48,COc1ccc(CNC2CCc3c(sc4ncn(Cc5ccccc5)c(=O)c34)C2)cn1 (stereo unspecified)
6,43,O=c1c2c3c(sc2ncn1Cc1cccc(-c2ccccc2)c1)CC(NCc1ccccc1F)CC3 (stereo unspecified)
7,30,COc1cccc(NC2CCc3c(sc4ncn(Cc5cccc(-c6ccccc6)c5)c(=O)c34)C2)c1 (stereo unspecified)
8,56,O=c1c2c3c(sc2ncn1Cc1ccccc1)CC(NCC1CCCCC1)CC3 (stereo unspecified)
9,44,COc1ccc2ccccc2c1Cn1cnc2sc3c(c2c1=O)CCC(Nc1ccc(F)cc1)C3 (stereo unspecified)
10,29,Cc1ccc(NC2CCc3c(sc4ncn(Cc5ccc6ccccc6c5)c(=O)c34)C2)cc1 (stereo unspecified)
11,45,COc1ccccc1Cn1cnc2sc3c(c2c1=O)CCC(NCc1cncnc1)C3 (stereo unspecified)
12,41,COCCNC1CCc2c(sc3ncn(Cc4cccc5cccnc45)c(=O)c23)C1 (stereo unspecified)
13,58,O=c1c2c3c(sc2ncn1Cc1cccc2ccccc12)CC(NC1CCc2ccccc21)CC3 (stereo unspecified)
14,26,COc1ccccc1NC1CCc2c(sc3ncn(Cc4cccc(-c5ccccc5)c4)c(=O)c23)C1 (stereo unspecified)
15,37,COc1ccccc1Cn1cnc2sc3c(c2c1=O)CCC(NCc1c(C)nn(C)c1C)C3 (stereo unspecified)
16,29,O=c1c2c3c(sc2ncn1Cc1cccc2ccccc12)CC(Nc1ccc2c(c1)OCO2)CC3 (stereo unspecified)
17,18,COc1cccc(Cn2cnc3sc4c(c3c2=O)CCC(NCc2ccccn2)C4)c1 (stereo unspecified)
18,33,O=c1c2c3c(sc2ncn1Cc1ccccc1)CC(NCc1ccncc1)CC3 (stereo unspecified)
19,38,COc1ccc(Cn2cnc3sc4c(c3c2=O)CCC(Nc2ccc3c(c2)OCO3)C4)c2ccccc12 (stereo unspecified)
20,52,COc1ccc(NC2CCc3c(sc4ncn(Cc5cccc6ccccc56)c(=O)c34)C2)cc1 (stereo unspecified)
21,67,N#Cc1ccc(CNC2CCc3c(sc4ncn(Cc5ccc6ccccc6c5)c(=O)c34)C2)cc1 (stereo unspecified)

row,inhibition [%],Structure (SMILES)
1,76,COc1ccc(Cn2cnc3sc4c(c3c2=O)CCC(NCCN2CCOCC2)C4)c2ccccc12 (stereo unspecified)
2,18,O=c1c2c3c(sc2ncn1Cc1ccccc1)CC(NCCc1ccncc1)CC3 (stereo unspecified)
3,44,COc1ccc2ccccc2c1Cn1cnc2sc3c(c2c1=O)CCC(NCCNC(C)=O)C3 (stereo unspecified)
4,60,O=c1c2c3c(sc2ncn1Cc1cccc2ccccc12)CC(NCc1cccc(Cl)c1)CC3 (stereo unspecified)
5,36,COc1ccccc1NC1CCc2c(sc3ncn(Cc4ccc5ccccc5c4)c(=O)c23)C1 (stereo unspecified)
6,39,COc1cccc(Cn2cnc3sc4c(c3c2=O)CCC(NCCc2ccncc2)C4)c1 (stereo unspecified)
7,48,COc1cccc(CNC2CCc3c(sc4ncn(Cc5ccccc5)c(=O)c34)C2)c1 (stereo unspecified)
8,59,COc1ccc(Cn2cnc3sc4c(c3c2=O)CCC(NCc2cccc(F)c2)C4)c2ccccc12 (stereo unspecified)
9,71,COc1ccc(CNC2CCc3c(sc4ncn(Cc5cccc(OC)c5)c(=O)c34)C2)cc1 (stereo unspecified)
10,70,COCCNC1CCc2c(sc3ncn(Cc4ccc(OC)c5ccccc45)c(=O)c23)C1 (stereo unspecified)
11,60,COc1ccccc1CCNC1CCc2c(sc3ncn(Cc4cccc5ccccc45)c(=O)c23)C1 (stereo unspecified)
12,56,COc1ccc(CNC2CCc3c(sc4ncn(Cc5ccccc5OC)c(=O)c34)C2)cn1 (stereo unspecified)
13,69,COc1ccccc1CCNC1CCc2c(sc3ncn(Cc4ccc(OC)c5ccccc45)c(=O)c23)C1 (stereo unspecified)
14,26,O=c1c2c3c(sc2ncn1Cc1ccccc1)CC(NCc1ccccn1)CC3 (stereo unspecified)
15,30,O=c1c2c3c(sc2ncn1Cc1cccc2cccnc12)CC(NC1CCCC1)CC3 (stereo unspecified)
16,27,COc1cccc(Cn2cnc3sc4c(c3c2=O)CCC(NCc2cccnc2)C4)c1 (stereo unspecified)
17,67,Cc1noc(C)c1CNC1CCc2c(sc3ncn(Cc4ccc5ccccc5c4)c(=O)c23)C1 (stereo unspecified)
18,78,COc1cccc(CNC2CCc3c(sc4ncn(Cc5cccc6cccnc56)c(=O)c34)C2)c1 (stereo unspecified)
19,27,O=c1c2c3c(sc2ncn1Cc1ccccc1)CC(NCCc1cccnc1)CC3 (stereo unspecified)
